{"source": "ChEMBL document CHEMBL5653631", "about": "“A Potent and Selective ULK1 Inhibitor Suppresses Autophagy and Sensitizes Cancer Cells to Nutrient Stress” (iScience, 2018)", "key": {"[1]": {"test_system": "U2OS", "experiment": "Inhibition of autophagy in human U2OS cells expressing […] at 100 nM incubated for 2.5 hrs by Fluorescent microscopy based analysis", "type": "functional, cell-based", "method_in_brief": "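U2OS cells stably expressing EGFP-DFCP1 treated 2.5 hr with vehicle or 100 nM AZD8055, with or without 5 μM inhibitor; imaged live by fluorescence microscopy; DFCP1-positive objects per cell counted in 20–25 cells per condition; mean ± SEM, two-tailed unpaired t test.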"}, "[2]": {"test_system": "U2OS", "experiment": "Inhibition of autophagy in human U2OS cells expressing […] assessed as DFCP1-positive puncta formation by measuring fold change at 100 nM incubated for 2.5 hrs by Fluorescent microscopy based analysis", "type": "functional", "method_in_brief": "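U2OS cells stably expressing EGFP-DFCP1 (omegasome marker) were treated 2.5 hr with vehicle or 100 nM AZD8055 (mTOR inhibitor used to induce autophagy), with or without 5 μM inhibitor, and imaged live by fluorescence microscopy. DFCP1-positive objects per cell were counted in 20–25 cells per condition and reported as mean ± SEM, with two-tailed unpaired t test.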"}, "[3]": {"test_system": "U2OS", "experiment": "Inhibition of autophagy in human U2OS cells assessed as ATG12-positive puncta formation at 100 nM incubated for 2.5 hrs by Fluorescent microscopy based analysis", "type": "functional, cell-based", "method_in_brief": "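U2OS cells treated 2.5 hr with vehicle or 100 nM AZD8055, with or without 5 μM inhibitor; fixed and immunostained for endogenous ATG12; ATG12-positive puncta (phagophores) assessed by fluorescence microscopy.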"}, "[4]": {"test_system": "U2OS", "experiment": "Inhibition of autophagy in human U2OS cells assessed as BafA1-induced LC3B-II accumulation by measuring fold change at 100 nM […] by immunoblotting analysis", "type": "functional", "conditions": "time 4 hrs"}}, "note": "Active and inactive are the calls of the source. The calls are words filed in the database; no cut-off is given here.", "data": [{"smiles": "COc1ccc(-c2ccc3c(N4CCOC[C@@H]4C)nc(N4CCOC[C@@H]4C)nc3n2)cc1CO", "note": "[AZD-8055]", "values": [{"measurement": "inhibition", "setting": "[1]", "value": "Active"}, {"measurement": "fold change (FC)", "setting": "[2]", "value": 3}, {"measurement": "inhibition", "setting": "[3]", "value": "Active"}, {"measurement": "fold change (FC)", "setting": "[4]", "value": 2}]}]}
